Reference: publication PMC4629265 (Acta Pharmaceutica Sinica. B, 2015)

Key:
Assay type in all cases: cell-based
Vero cells = assay: Cytotoxicity on Vero cells, CPE method; settings: 3 d
How it was run: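 Vero cells were seeded at 3×10⁴ cells/well and incubated overnight. Test compounds were then added at different concentrations in triplicate and incubated 3 d, with cytotoxicity scored by CPE. TC50, the concentration inhibiting 50% of cell growth versus untreated controls, was calculated by Reed and Muench.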

[1] = Cytotoxicity in Huh7.5 cells, MTT assay; settings: human
How it was run: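 Huh7.5 cells were plated at 1×10⁴ cells/well. After 6 h the medium was replaced with fresh medium containing test compound at various concentrations. Viability was read by MTT at 96 h, and CC50 was calculated by the Reed & Muench method.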

HCV = assay: Anti-HCV assay in infected Huh7.5 cells, HCV RNA by RT-PCR; settings: Hepatitis C virus, Huh7.5, 96 h, read-out: IC50 (anti-HCV activity)
How it was run: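 Huh7.5 cells (DMEM, 10% inactivated FBS) were seeded at 3×10⁴ cells/cm². After 6 h they were infected with chimeric J6/JFH/JC1 HCV stock (45 u/cell) and given test compound at the same time, with an NS3/4A protease inhibitor as positive control. At 96 h, intracellular total RNA was extracted and HCV RNA quantified by one-step RT-PCR. IC50 was calculated by Reed & Muench.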

EV71 (strain SZ-98) = assay: Anti-EV71 assay in Vero cells, CPE method; settings: EV71 strain SZ-98, Vero cells
How it was run: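 Vero cells (MEM, 10% FBS) at 3×10⁴ cells/well were infected with 100TCID50 EV71 strain SZ-98. Test compounds were added immediately at various concentrations and incubated another 48 h. Cytopathic effect was scored, with pirodavir as positive control. IC50 was determined by the Reed and Muench method.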

Compound	TC50 (Vero cells)	CC50 at 96 h [1]	IC50 (HCV)	anti-EV71 activity (in words) (EV71 (strain SZ-98))
CCC(=O)Nc1cc(C(=O)Nc2ccc(C(C)C)cc2)ccc1OC [Compound 22, N-(4-Iso-propylphenyl)-4-methoxy-3-propionamidobenzamide]	>65.35 µM	–	–	–
CCC(=O)Nc1cc(C(=O)Nc2ccc(C(C)(C)C)cc2)ccc1OC [Compound 23, N-(4-tert-Butylphenyl)-4-methoxy-3-propionamidobenzamide]	36.24 ± 0.00 µM	30.7 ± 1.25 µM	0.57 µM	–
CCCCc1ccc(NC(=O)c2ccc(OC)c(NC(=O)CC)c2)cc1 [Compound 24, N-(4-Butylphenyl)-4-methoxy-3-propionamidobenzamide]	36.24 ± 0.00 µM	–	–	–
CCC(=O)Nc1cc(C(=O)Nc2ccc(C3CCCCC3)cc2)ccc1OC [Compound 25, N-(4-Cyclohexylphenyl)-4-methoxy-3-propionamidobenzamide]	–	122 ± 2.6 µM	2.36 ± 0.12 µM	–
CCC(=O)Nc1cc(C(=O)Nc2ccc(C#N)cc2)ccc1OC [Compound 26, N-(4-Cyanophenyl)-4-methoxy-3-propionamidobenzamide]	297.67 µM	–	–	–
CCC(=O)Nc1cc(C(=O)Nc2ccc(N3CCN(C)CC3)cc2)ccc1OC [Compound 27, N-(4-(4-Methylpiperazin-1-yl)phenyl)-4-methoxy-3-propionamidobenzamide]	291.60 ± 0.00 µM	–	–	did not display antiviral activity
CNc1cc(C(=O)Nc2cccc(Cl)c2)ccc1OC [Compound 28, N-(3-Chlorophenyl)-4-methoxy-3-(methylamino)benzamide]	110.50 ± 0.00 µM	–	–	–
CCc1ccc(NC(=O)c2ccc(OC)c(NC)c2)cc1 [Compound 29, N-(4-Ethylphenyl)-4-methoxy-3-(methylamino)benzamide]	>26.09 µM	–	–	–
CNc1cc(C(=O)Nc2ccc(C(C)C)cc2)ccc1OC [Compound 30, N-(4-iso-propylphenyl)-4-methoxy-3-(methylamino)benzamide]	>8.29 µM	–	–	–
CNc1cc(C(=O)Nc2ccc(C(C)(C)C)cc2)ccc1OC [Compound 31, N-(4-tert-Butylphenyl)-4-methoxy-3-(methylamino)benzamide]	34.23 ± 0.00 µM	56.6 ± 4.2 µM	32 ± 2.14 µM	–
CCCCc1ccc(NC(=O)c2ccc(OC)c(NC)c2)cc1 [Compound 32, N-(4-Butylphenyl)-4-methoxy-3-(methylamino)benzamide]	41.12 ± 0.00 µM	–	–	–
CNc1cc(C(=O)Nc2ccc(C3CCCCC3)cc2)ccc1OC [Compound 33, N-(4-Cyclohexylphenyl)-4-methoxy-3-(methylamino)benzamide]	–	40 ± 7.25 µM	34.6 ± 3.1 µM	–
CNc1cc(C(=O)Nc2ccc(C#N)cc2)ccc1OC [Compound 34, N-(4-Cyanophenyl)-4-methoxy-3-(methylamino)benzamide]	>79.07 µM	–	–	–
CCC(=O)Nc1cc(C(=O)Nc2ccc(Cl)cc2)ccc1O [Compound 35, N-(4-Chlorophenyl)-4-hydroxy-3-propionamidobenzamide]	100.79 ± 0.00 µM	–	–	–
CCC(=O)Nc1cc(C(=O)Nc2ccc(C(C)(C)C)cc2)ccc1O [Compound 36, N-(4-tert-Butylphenyl)-4-hydroxy-3-propionamidobenzamide]	86.08 ± 0.00 µM	–	–	–
CCC(=O)Nc1cccc(C(=O)Nc2ccc(Cl)cc2)c1 [Compound 41, N-(4-Chlorophenyl)-3-propionamidobenzamide]	106.12 ± 0.00 µM	> 200 µM	7.12 ± 2.48 µM	–
CNc1cccc(C(=O)Nc2ccc(Cl)cc2)c1 [Compound 42, N-(4-Chlorophenyl)-3-(methylamino)benzamide]	>28.5 µM	164 ± 9.84 µM	19.5 ± 7.18 µM	–
CCC(=O)Nc1cc(C(=O)CNc2ccc(C)cc2)ccc1OC [Compound 49, N-(2-Methoxy-5-(2-(p-tolylamino)acetyl)phenyl)propionamide]	98.31 µM	–	–	inactive
CCC(=O)Nc1cc(C(=O)CNc2ccc(C(C)(C)C)cc2)ccc1OC [Compound 50, N-(5-(2-((4-(tert-Butyl)phenyl)amino)acetyl)-2-methoxyphenyl)propionamide]	>20.14 µM	–	–	inactive
CNc1cc(C(=O)CNc2ccccc2)ccc1OC [Compound 54, 1-(4-Methoxy-3-(methylamino)phenyl)-2-(phenylamino)ethanone]	167.11 ± 34.70 µM	–	–	inactive
CNc1cc(C(=O)CNc2ccc(Cl)cc2)ccc1OC [Compound 55, 2-((4-Chlorophenyl)amino)-1-(4-methoxy-3-(methylamino)phenyl)ethanone]	73.10 ± 0.00 µM	–	–	inactive
CCOC(=O)c1ccc(OCCC2CCN(c3ccc(C)nn3)CC2)cc1 [Pirodavir, pirodavir, reference compound]	49.78 ± 3.96 µM	–	–	–
CCC[C@H](NC(=O)[C@@H]1[C@H]2CCC[C@H]2CN1C(=O)[C@@H](NC(=O)[C@@H](NC(=O)c1cnccn1)C1CCCCC1)C(C)(C)C)C(=O)C(=O)NC1CC1 [VX-950, telaprevir, reference compound]	–	21.3 ± 4.7 µM	0.01 µM	–
N-(2,3-Dihydrobenzo[b][1,4]dioxin-6-yl)-4-methyl-3-(methylamino)benzamide [Compound 44]	322.65 ± 0.00 µM	–	–	poor
N-(2,3-Dihydrobenzo[b][1,4]dioxin-6-yl)-4-methyl-3-propionamidobenzamide [Compound 43]	196.10 ± 0.00 µM	–	–	poor
